From ChEMBL document CHEMBL3102739, “Synthesis and antiproliferative activity of conformationally restricted 1,2,3-triazole analogues of combretastatins in the sea urchin embryo model and against human cancer cell lines” (Bioorg Med Chem, 2014)

How the values were obtained:
[1] = system: UACC-62; experiment: Growth inhibition of human UACC62 cells after 48 hrs by SRB assay; assay type: functional; settings: UACC-62, 48 h
[2] = system: K562; experiment: Growth inhibition of human K562 cells after 48 hrs by SRB assay; assay type: functional; settings: K562, 48 h
[3] = Growth inhibition of human NCI-ADR-RES cells after 48 hrs by SRB assay; assay type: functional
[4] = system: SNB-75; experiment: Growth inhibition of human SNB75 cells after 48 hrs by SRB assay; assay type: functional; settings: SNB-75, 48 h
[5] = system: IGROV-1; experiment: Growth inhibition of human IGROV1 cells after 48 hrs by SRB assay; assay type: functional; settings: IGROV-1, 48 h
[6] = system: COLO 205; experiment: Growth inhibition of human COLO205 cells after 48 hrs by SRB assay; assay type: functional; settings: COLO 205, 48 h
[7] = Growth inhibition of human Hs578T cells after 48 hrs by SRB assay; assay type: functional; settings: Hs-578T
[8] = system: SF-268; experiment: Growth inhibition of human SF268 cells after 48 hrs by SRB assay; assay type: functional; settings: SF-268, 48 h
[9] = system: SK-OV-3; experiment: Growth inhibition of human SKOV3 cells after 48 hrs by SRB assay; assay type: functional; settings: SK-OV-3, 48 h
[10] = system: NCI-H322M; experiment: Growth inhibition of human NCI-H322M cells after 48 hrs by SRB assay; assay type: functional
[11] = system: SW-620; experiment: Growth inhibition of human SW620 cells after 48 hrs by SRB assay; assay type: functional; settings: SW-620, 48 h
[12] = system: PC-3; experiment: Growth inhibition of human PC3 cells after 48 hrs by SRB assay; assay type: functional; settings: PC-3, 48 h
[13] = system: RPMI-8226; experiment: Growth inhibition of human RPMI8226 cells after 48 hrs by SRB assay; assay type: functional; settings: RPMI-8226, 48 h
[14] = system: 786-0; experiment: Growth inhibition of human 786-0 cells after 48 hrs by SRB assay; assay type: functional; settings: 786-0, 48 h
[15] = Growth inhibition of human UO31 cells after 48 hrs by SRB assay; assay type: functional; settings: UO-31, 48 h
[16] = system: ACHN; experiment: Growth inhibition of human ACHN cells after 48 hrs by SRB assay; assay type: functional
[17] = system: MDA-MB-468; experiment: Growth inhibition of human MDA-MB-468 cells after 48 hrs by SRB assay; assay type: functional; settings: MDA-MB-468, 48 h
[18] = system: Paracentrotus lividus; experiment: Antimitotic activity against sea urchin embryo model assessed as cleavage alteration of fertilized egg compound treated at 8 to 20 mins post-fertilization and 45 to 55 mins prior to first mitotic cycle completion measured 2.5 to 5.5 hrs post-fertilization; assay type: functional
Summary of the method: (§1)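 Fertilized eggs are exposed 8–20 min after fertilization to 2-fold decreasing concentrations. Stocks are 10 mM in DMSO, then diluted 10-fold in 95% EtOH; final DMSO is at most 0.05% and EtOH at most 1%. Embryos are kept as a monolayer, up to 2000 embryos/mL, in filtered seawater at room temperature. The value is the threshold concentration giving cleavage alteration, embryo death before hatching or full mitotic arrest. Duplicates were run.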

[19] = system: NCI-H460; experiment: Growth inhibition of human NCI-H460 cells after 48 hrs by SRB assay; assay type: functional; settings: NCI-H460, 48 h
[20] = system: OVCAR-3; experiment: Growth inhibition of human OVCAR3 cells after 48 hrs by SRB assay; assay type: functional; settings: OVCAR-3, 48 h
[21] = system: HCT-116; experiment: Growth inhibition of human HCT116 cells after 48 hrs by SRB assay; assay type: functional; settings: HCT-116, 48 h
[22] = system: NCI-H522; experiment: Growth inhibition of human NCI-H522 cells after 48 hrs by SRB assay; assay type: functional; settings: NCI-H522, 48 h
[23] = system: M14; experiment: Growth inhibition of human M14 cells after 48 hrs by SRB assay; assay type: functional; settings: M14, 48 h
[24] = system: SN12C; experiment: Growth inhibition of human SN12C cells after 48 hrs by SRB assay; assay type: functional
[25] = Growth inhibition of human HCC2998 cells after 48 hrs by SRB assay; assay type: functional; settings: HCC 2998, 48 h
[26] = system: MDA-MB-435; experiment: Growth inhibition of human MDA-MB-435 cells after 48 hrs by SRB assay; assay type: functional; settings: MDA-MB-435, 48 h
[27] = Growth inhibition of human UACC257 cells after 48 hrs by SRB assay; assay type: functional; settings: UACC-257, 48 h
[28] = system: A549; experiment: Growth inhibition of human A549 cells after 48 hrs by SRB assay; assay type: functional; settings: A549, 48 h
[29] = system: Paracentrotus lividus; experiment: Antimitotic activity against sea urchin embryo model assessed as cleavage arrest of fertilized egg compound treated at 8 to 20 mins post-fertilization and 45 to 55 mins prior to first mitotic cycle completion measured 2.5 to 5.5 hrs post-fertilization; assay type: functional; summary of the method: as §1
[30] = system: MOLT-4; experiment: Growth inhibition of human MOLT4 cells after 48 hrs by SRB assay; assay type: functional; settings: MOLT-4, 48 h
[31] = system: SK-MEL-28; experiment: Growth inhibition of human SK-MEL-28 cells after 48 hrs by SRB assay; assay type: functional; settings: SK-MEL-28, 48 h
[32] = system: NCI-H226; experiment: Growth inhibition of human NCI-H226 cells after 48 hrs by SRB assay; assay type: functional; settings: NCI-H226, 48 h
[33] = system: HOP-62; experiment: Growth inhibition of human HOP62 cells after 48 hrs by SRB assay; assay type: functional; settings: HOP-62, 48 h
[34] = system: BT-549; experiment: Growth inhibition of human BT549 cells after 48 hrs by SRB assay; assay type: functional; settings: BT-549, 48 h
[35] = Growth inhibition of human SF539 cells after 48 hrs by SRB assay; assay type: functional; settings: SF-539, 48 h
[36] = system: CAKI-1; experiment: Growth inhibition of human CAKI-1 cells after 48 hrs by SRB assay; assay type: functional; settings: CAKI-1, 48 h
[37] = system: SK-MEL-5; experiment: Growth inhibition of human SK-MEL-5 cells after 48 hrs by SRB assay; assay type: functional; settings: SK-MEL-5, 48 h
[38] = system: HL-60(TB); experiment: Growth inhibition of human HL-60(TB) cells after 48 hrs by SRB assay; assay type: functional; settings: HL-60, 48 h
[39] = system: NCI-H23; experiment: Growth inhibition of human NCI-H23 cells after 48 hrs by SRB assay; assay type: functional; settings: NCI-H23, 48 h
[40] = system: DU-145; experiment: Growth inhibition of human DU145 cells after 48 hrs by SRB assay; assay type: functional; settings: DU-145, 48 h
[41] = system: MDA-MB-231; experiment: Growth inhibition of human MDA-MB-231 cells after 48 hrs by SRB assay; assay type: functional; settings: MDA-MB-231, 48 h
[42] = system: OVCAR-8; experiment: Growth inhibition of human OVCAR8 cells after 48 hrs by SRB assay; assay type: functional; settings: OVCAR-8, 48 h
[43] = Growth inhibition of human OVCAR4 cells after 48 hrs by SRB assay; assay type: functional; settings: OVCAR-4, 48 h
[44] = system: HT-29; experiment: Growth inhibition of human HT-29 cells after 48 hrs by SRB assay; assay type: functional; settings: HT-29, 48 h
[45] = Growth inhibition of human OVCAR5 cells after 48 hrs by SRB assay; assay type: functional; settings: OVCAR-5, 48 h
[46] = Growth inhibition of human RXF393 cells after 48 hrs by SRB assay; assay type: functional; settings: RXF 393, 48 h
[47] = system: Paracentrotus lividus; experiment: Antimitotic activity against sea urchin embryo free-swimming blastula model assessed as embryo spinning compound treated at 8 to 10 hrs post-fertilization measured after 0.25 to 20 hrs; assay type: functional, Blastula stage
[48] = system: CCRF-CEM; experiment: Growth inhibition of human CCRF-CEM cells after 48 hrs by SRB assay; assay type: functional
[49] = system: SF-295; experiment: Growth inhibition of human SF295 cells after 48 hrs by SRB assay; assay type: functional; settings: SF-295, 48 h
[50] = system: MCF7; experiment: Growth inhibition of human MCF7 cells after 48 hrs by SRB assay; assay type: functional; settings: MCF7, 48 h
[51] = system: HCT-15; experiment: Growth inhibition of human HCT15 cells after 48 hrs by SRB assay; assay type: functional; settings: HCT-15, 48 h
[52] = system: SR; experiment: Growth inhibition of human SR cells after 48 hrs by SRB assay; assay type: functional
[53] = system: TK-10; experiment: Growth inhibition of human TK10 cells after 48 hrs by SRB assay; assay type: functional; settings: TK-10, 48 h
[54] = system: A498; experiment: Growth inhibition of human A498 cells after 48 hrs by SRB assay; assay type: functional; settings: A498, 48 h
[55] = system: KM12; experiment: Growth inhibition of human KM12 cells after 48 hrs by SRB assay; assay type: functional; settings: KM12, 48 h
[56] = system: SNB-19; experiment: Growth inhibition of human SNB19 cells after 48 hrs by SRB assay; assay type: functional; settings: SNB-19, 48 h

COc1ccc(-c2nn[nH]c2-c2cc(OC)c3c(c2)OCO3)cc1
GI50 [1]: < 0.01 µM | GI50 [2]: < 0.01 µM | GI50 [3]: < 0.01 µM | GI50 [4]: 0.016 µM | GI50 [5]: 0.023 µM | GI50 [6]: 0.255 µM | GI50 [7]: 0.022 µM | GI50 [8]: 0.101 µM | GI50 [9]: 0.023 µM | GI50 [10]: 0.057 µM | GI50 [11]: 0.014 µM | GI50 [12]: 0.035 µM | GI50 [13]: 0.033 µM | GI50 [14]: 0.032 µM | GI50 [15]: 0.051 µM | GI50 [16]: 0.04 µM | GI50 [17]: 0.019 µM | EC [18]: 0.0005 µM | GI50 [19]: 0.011 µM | GI50 [20]: 0.01 µM | GI50 [21]: 0.019 µM | GI50 [22]: < 0.01 µM | GI50 [23]: 0.013 µM | GI50 [24]: 0.061 µM | GI50 [25]: 0.044 µM | GI50 [26]: < 0.01 µM | GI50 [27]: 23 µM | GI50 [28]: 0.024 µM | EC [29]: 0.002 µM | GI50 [30]: 0.063 µM | GI50 [31]: 0.035 µM | GI50 [32]: 0.294 µM | GI50 [33]: < 0.01 µM | GI50 [34]: 0.121 µM | GI50 [35]: 0.017 µM | GI50 [36]: 0.011 µM | GI50 [37]: 0.029 µM | GI50 [38]: 0.023 µM | GI50 [39]: 0.033 µM | GI50 [40]: 0.032 µM | GI50 [41]: 0.045 µM | GI50 [42]: 0.04 µM | GI50 [43]: 0.518 µM | GI50 [44]: 0.034 µM | GI50 [45]: 0.049 µM | GI50 [46]: 0.017 µM | EC [47]: 0.05 µM | GI50 [48]: 0.026 µM | GI50 [49]: < 0.01 µM | GI50 [50]: < 0.01 µM | GI50 [51]: < 0.01 µM | GI50 [52]: < 0.01 µM | GI50 [53]: 14.7 µM | GI50 [54]: < 0.01 µM | GI50 [55]: 0.023 µM

COc1ccc(-c2cnnn2-c2cc(OC)c3c(c2)OCO3)cc1
GI50 [56]: > 100 µM | GI50 [1]: 0.072 µM | GI50 [2]: 0.041 µM | GI50 [3]: 0.038 µM | GI50 [4]: 0.119 µM | GI50 [5]: 0.123 µM | GI50 [6]: 0.053 µM | GI50 [7]: 0.154 µM | GI50 [8]: 0.611 µM | GI50 [9]: 0.271 µM | GI50 [10]: 0.673 µM | GI50 [11]: 0.056 µM | GI50 [12]: 0.15 µM | GI50 [13]: 0.253 µM | GI50 [14]: 0.363 µM | GI50 [15]: 0.692 µM | GI50 [16]: 0.607 µM | GI50 [17]: 0.062 µM | EC [18]: 0.01 µM | GI50 [19]: 0.055 µM | GI50 [20]: 0.053 µM | GI50 [21]: 0.064 µM | GI50 [22]: 0.021 µM | GI50 [23]: 0.061 µM | GI50 [24]: 0.486 µM | GI50 [25]: 0.258 µM | GI50 [26]: 0.022 µM | GI50 [27]: 74.9 µM | GI50 [28]: 0.088 µM | EC [29]: 0.1 µM | GI50 [30]: 0.122 µM | GI50 [31]: 0.725 µM | GI50 [32]: 4.67 µM | GI50 [33]: 0.125 µM | GI50 [34]: 0.16 µM | GI50 [35]: 0.095 µM | GI50 [36]: 0.098 µM | GI50 [37]: 0.235 µM | GI50 [38]: 0.051 µM | GI50 [40]: 0.232 µM | GI50 [41]: 0.135 µM | GI50 [42]: 0.284 µM | GI50 [43]: 4.17 µM | GI50 [44]: 0.04 µM | GI50 [45]: 0.374 µM | GI50 [46]: 0.157 µM | EC [47]: 0.5 µM | GI50 [48]: 0.132 µM | GI50 [49]: 0.073 µM | GI50 [50]: 0.047 µM | GI50 [51]: 0.045 µM | GI50 [52]: 0.041 µM | GI50 [54]: 0.049 µM | GI50 [55]: 0.06 µM
